For test [1], the system named is P388. In words: Compound (6.4 mg/kg) was tested in vivo against P388 lymphocytic leukemia screen for Median survival time. The format is functional, Mus musculus. An outline of the steps:
(§1)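 Murine P388 lymphocytic leukemia, tumour implanted ip and drug also given ip; testing at Bristol-Myers. Median survival time recorded at the optimal dose (mg/kg per dose) beside concurrently run mitomycin C control; %T/C = treated median survival/control median survival × 100.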

For test [2], the system named is P388. As to the kind of experiment: Minimum effective dose observed for the substrate. As to conditions: Mus musculus, read-out: MED. The format is functional. An outline of the steps:
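Same ip P388 leukemia model with ip dosing; minimum effective dose taken as lowest mg/kg per dose giving %T/C ≥ 125, with concurrent mitomycin C values.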

In test [3] the test system is P388. In words: Compound (25.6 mg/kg) was tested in vivo against P388 lymphocytic leukemia screen for Median survival time. The format is functional, Mus musculus. An outline of the steps: as §1
Test [4] relates to P388. In words: Compound (51.2 mg/kg) was tested in vivo against P388 lymphocytic leukemia screen for Median survival time. The format is functional, Mus musculus. An outline of the steps: as §1

`CO[C@@]12[C@H](COC(N)=O)c3c(O)c(/N=N/C(=O)c4cccs4)c(C)c(O)c3N1C[C@@H]1N[C@@H]12` showed a T/C in the test on P388 [1] of 140%. Besides, the minimal effective dose in the test with P388 [2] was determined as 0.8 mg/kg.
For the molecule `CO[C@@]12[C@H](COC(N)=O)c3c(O)c(/N=N/C(=O)c4cccnc4)c(C)c(O)c3N1C[C@@H]1N[C@@H]12`, the T/C in the test on P388 [3] is given as 150%. In addition, the minimal effective dose in the test on P388 [2] is 12.8 mg/kg.
`CO[C@@]12[C@H](COC(N)=O)c3c(O)c(/N=N/C(=O)OC(C)(C)C)c(C)c(O)c3N1C[C@@H]1N[C@@H]12`: the T/C in the test on P388 [3] amounted to 160%. In addition, the minimal effective dose with P388 [2] came to 0.8 mg/kg.
As to `CCOC(=O)/N=N/c1c(C)c(O)c2c(c1O)[C@@H](COC(N)=O)[C@@]1(OC)[C@H]3N[C@H]3CN21`, the T/C in the test with P388 [3] stood at 180%. For the same molecule, the minimal effective dose in the test with P388 [2] came to 0.8 mg/kg.
`CO[C@@]12[C@H](COC(N)=O)c3c(O)c(/N=N/C(=O)OCC4c5ccccc5-c5ccccc54)c(C)c(O)c3N1C[C@@H]1N[C@@H]12` gave a T/C in the test with P388 [3] of 195%. For the same molecule, the minimal effective dose in the test on P388 [2] was determined as 0.8 mg/kg.
In the case of `CO[C@@]12[C@H](COC(N)=O)c3c(O)c(/N=N/C(=O)c4ccccc4)c(C)c(O)c3N1C[C@@H]1N[C@@H]12`, the T/C in the test with P388 [3] was found to be 150%. Also, the minimal effective dose in the test on P388 [2] came to 0.8 mg/kg.
As to `CO[C@@]12[C@H](COC(N)=O)c3c(O)c(/N=N/C(=O)OCc4ccccc4)c(C)c(O)c3N1C[C@@H]1N[C@@H]12`, the T/C in the test with P388 [1] is recorded as 185%. Moreover, the minimal effective dose in the test on P388 [2] turned out to be 1.6 mg/kg.
Turning to `CO[C@@]12[C@H](COC(N)=O)c3c(O)c(/N=N/C(C)=O)c(C)c(O)c3N1C[C@@H]1N[C@@H]12`, the T/C with P388 [4] is recorded as 190%. The minimal effective dose in the test with P388 [2] was 1.6 mg/kg.

Values taken from ChEMBL document CHEMBL1124331, “Mitomycin C analogues with a substituted hydrazine at position 7. Synthesis, spectral properties, and biological activity” (1989).
